Experimental data from different studies.
Observed: enzyme activity
Action: inhibitor
PDGFRA V561D: Platelet-derived growth factor receptor alpha (PDGFRA, Homo sapiens, UniProt P16234, V561D)
PDGFRA: Platelet-derived growth factor receptor alpha (PDGFRA, Homo sapiens, UniProt P16234)
PDGFRA D842V: Platelet-derived growth factor receptor alpha (PDGFRA, Homo sapiens, UniProt P16234, D842V)

| Structure (SMILES) | target | test | setting | inhibition [%] |
| --- | --- | --- | --- | --- |
| COc1cc2ncnc(Nc3ccc(Oc4ccccc4)cc3C)c2cc1OC | PDGFRA V561D |  | 1 µM | 20 |
| CCCS(=O)(=O)Nc1ccc(F)c(C(=O)c2c[nH]c3ncc(-c4ccc(Cl)cc4)cc23)c1F | PDGFRA |  | 1 µM | < 10 |
| CNC(=O)c1cc(Oc2ccc(NC(=O)Nc3ccc(Cl)c(C(F)(F)F)c3)cc2)ccn1 | PDGFRA V561D |  | 0.3 µM | 99 |
| COc1cc2ncnc(Nc3ccc(Oc4ccccc4)c(C)c3C)c2cc1OC | PDGFRA V561D |  | 1 µM | 7 |
| O=C(CSc1nc2nccnc2c(=O)n1CCc1ccccc1)Nc1nccs1 | PDGFRA |  | 10 µM | 16 |
| CN1CC(Oc2cnc(C#N)cc2-c2ccn3nc(NC(=O)C4CC4)cc3c2)C1 | PDGFRA |  | 1 µM | 4 |
| CC/C(=N\NC(=O)NCc1cccc(O)c1)c1ccc(O)c(C)c1O | PDGFRA D842V |  | 0.1 µM | 1.1 |
| CNCc1ccc(-c2cc(-c3nc(-c4ccc(S(=O)(=O)C(C)C)cc4)cnc3N)on2)cc1 | PDGFRA |  | 0.4 µM | 0 |
| CNC(=O)c1cc2c(Oc3ccc(NC(=O)C4(C(=O)Nc5ccc(F)cc5)CC4)cc3)ccnc2cc1OC | PDGFRA D842V | radiometric | 1 µM | 73 |
| COc1cc(-c2cc(-c3ccc(N4CCNCC4)cc3)cnc2N)cc(OC)c1OC | PDGFRA D842V |  | 0.1 µM | 54 |
